≈ marks a conversion by molar mass, not a printed value. Entries after “also recorded” stand apart in the source; their conditions may differ. Where two headings read alike, the source gives them in different places. Non-standard residues stand in square brackets, D forms with d. Residues, ends and D or L forms follow the SMILES beside them. Dip = N[C@H](C(=O)O)C(c1ccccc1)c1ccccc1
Columns and labels:
[1] = system: human red blood cells (hRBC); test: Hemolytic activity; type: cell-based; details: concentration at which 50% hemolysis was observed
[2] = system: MRSA (ATCC BAA-1556); type: cell-based, Methicillin-resistant staphylococcus aureus
[3] = system: E. coli (ATCC BAA-2452); type: cell-based, Escherichia coli
[4] = system: A. fumigatus (Af-293); test: microbe, parasite or virus in culture; type: cell-based, Aspergillus fumigatus
[5] = system: C. albicans (ATCC 60193); test: microbe, parasite or virus in culture; type: cell-based; details: for MIC: Candida albicans
[6] = system: MRSA (ATCC BAA-1556) biofilm; test: Antibiofilm activity, XTT assay; type: cell-based, Methicillin-resistant staphylococcus aureus
Outline: (§1)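 Bacterial suspensions at 5×10^5 CFU/mL in MH broth were grown 24 h at 37 °C to form biofilms, then washed twice with PBS. […] Biofilms were rewashed, then given XTT plus phenazine methosulfate for 1 h in the dark at 37 °C, and A492 was read. Percentage decrease versus untreated wells; triplicate, run twice.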

[7] = system: E. coli (ATCC BAA-2452) biofilm; test: Antibiofilm activity, XTT assay; type: cell-based, Escherichia coli
Outline: as §1

[8] = system: A. fumigatus (Af-293) biofilm; test: Antibiofilm activity, XTT assay; type: cell-based, Aspergillus fumigatus
Outline: (§2)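 Fungal biofilms came from suspensions at 2×10^7 CFU/mL in RPMI medium grown 24 h at 35 °C, then washed twice with PBS. […] After washing, XTT with phenazine methosulfate was added for 1 h in the dark at 37 °C, and absorbance was read at 492 nm. Percentage decrease versus untreated wells; triplicate, replicated twice.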

[9] = system: C. albicans (ATCC 60193) biofilm; test: Antibiofilm activity, XTT assay; type: cell-based
Outline: as §2

[10] = system: MRSA (ATCC BAA-1556); test: Kill kinetics assay; type: cell-based, Methicillin-resistant staphylococcus aureus
[11] = system: E. coli (ATCC BAA-2452); test: Kill kinetics assay; type: cell-based, Escherichia coli
[12] = system: A. fumigatus (Af-293); test: Kill kinetics assay; type: cell-based, Aspergillus fumigatus; details: after 12 h
[13] = system: C. albicans (ATCC 60193); test: Kill kinetics assay; type: cell-based; details: for eradication of fungal cells: after 12 h
[14] = Calcein dye leakage assay; details: bacterial mimic liposomes; for calcein dye leakage: 5 μg/mL
Outline: (§3)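 Calcein-loaded LUVs were used: negatively charged ones mimic bacterial membranes and zwitterionic ones mimic mammalian membranes. They were diluted in PBS to a final lipid concentration of 40 μM and mixed 1:1 with test compound at 5, 10, 20, 30 or 50 μg/mL. Fluorescence (ex 490/em 520 nm) was read every 10 min for 100 min. Leakage was expressed relative to background and Triton X-100 lysis (100%); triplicate.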

[15] = Calcein dye leakage assay; details: mammalian mimic liposomes; after 100 min; concentration not given
Outline: as §3

[16] = system: E. coli (ATCC 25922) and E. coli (ATCC BAA-2452); test: Resistance development study, repeated exposure; type: cell-based; details: E. coli strains; 18 exposures
[17] = system: Enterococcus faecalis (ATCC 29212)
[18] = system: Enterococcus faecalis (ATCC 51575), vancomycin resistant
[19] = system: Staphylococcus pneumoniae (ATCC 700677), multi-drug resistant; details: Multi-drug resistant (Penicillin, Tetracycline, and Erythromycin)
[20] = system: Clostridium difficile (ATCC 700057)
[21] = system: Clostridium difficile (NAP1/027); details: Reduced susceptibility to multiple antibiotics
[22] = system: Escherichia coli (ATCC BAA-2452), NDM-1
[23] = system: Acinetobacter baumannii (ATCC BAA1605), ciprofloxacin resistant; details: Ciprofloxacin resistant strain
[24] = system: Pseudomonas aeruginosa (ATCC BAA-1744), imipenem resistant; details: Imipenem resistant strain
[25] = system: human skin fibroblast cell (HeKa); details: 24 h, 100 μg/mL
[26] = system: Gram-negative bacteria; details: drug-resistant Gram-negative bacteria, range over strains
[27] = system: fungi; details: range over strains
[28] = in vitro; details: human, cell viability
[29] = in vitro; details: human
[30] = in vitro; details: human, cell viability; remark: listed apart in the source
[31] = in vitro; details: human, cell viability; remark: listed apart in the source
[32] = in vitro; details: human; remark: listed apart in the source
[33] = system: C. krusii (ATCC 6258); test: organism not typed; details: read-out: MIC C. krusii (ATCC 6258)
[34] = system: C. albicans (ATCC 60193); test: microbe, parasite or virus in culture; details: Candida albicans, ATCC60193, read-out: MIC C. albicans (ATCC 60193)
[35] = system: C. albicans (ATCC 10132); test: microbe, parasite or virus in culture; details: Candida albicans, ATCC10132, read-out: MIC C. albicans (ATCC 10132)

Compound: N=C(N)NCCC[C@@H]1NC(=O)[C@H](CCCNC(=N)N)NC(=O)[C@H](CCCNC(=N)N)NC(=O)[C@H](C(c2ccccc2)c2ccccc2)NC(=O)[C@H](Cc2c[nH]c3ccccc23)NC(=O)[C@H](C(c2ccccc2)c2ccccc2)NC(=O)[C@H](CCCNC(=N)N)NC1=O [3b, c[Arg-Arg-Arg-Arg-Dip-Trp-Dip]] (cyclo(RRRR[Dip]W[Dip]))
- HC50 [1]: 230 µg/mL
- MIC CaCl2 [2]: 1.5 µg/mL (≈ 1.19 µM)
- MIC Control [2]: 1.5 µg/mL (≈ 1.19 µM)
- MIC KCl [2]: 3.1 µg/mL (≈ 2.47 µM)
- MIC MgCl2 [2]: 3.1 µg/mL (≈ 2.47 µM)
- MIC NH4Cl [2]: 1.5 µg/mL (≈ 1.19 µM)
- MIC NaCl [2]: 3.1 µg/mL (≈ 2.47 µM)
- MIC NaCl ([3]; ATCC BAA-2452): 25 µg/mL (≈ 19.9 µM)
- MIC CaCl2 ([3]; E. coli (ATCC BAA-2452), CaCl2 2 mM): 12.5 µg/mL (≈ 9.94 µM)
- MIC KCl ([3]; E. coli (ATCC BAA-2452), KCl […]): 12.5 µg/mL (≈ 9.94 µM)
- MIC Control ([3]; E. coli (ATCC BAA-2452), MH media without salt ions or serum): 12.5 µg/mL
- MIC MgCl2 ([3]; E. coli (ATCC BAA-2452), MgCl2 1 mM): 12.5 µg/mL (≈ 9.94 µM)
- MIC NH4Cl ([3]; E. coli (ATCC BAA-2452), NH4Cl 6 mM): 12.5 µg/mL (≈ 9.94 µM)
- MIC MgCl2 ([4]; A. fumigatus (Af-293), MgCl2 1 mM): 12.5 µg/mL (≈ 9.94 µM)
- MIC NaCl ([4]; A. fumigatus (Af-293), NaCl 150 mM): 12.5 µg/mL (≈ 9.94 µM)
- MIC FBS (25%) ([4]; A. fumigatus (Af-293), fetal bovine serum 25%): 12.5 µg/mL (≈ 9.94 µM)
- MIC CaCl2 ([4]; Af-293): 6.2 µg/mL (≈ 4.93 µM)
- MIC Control ([4]; Af-293): 6.2 µg/mL (≈ 4.93 µM)
- MIC KCl ([4]; Af-293): 6.2 µg/mL (≈ 4.93 µM)
- MIC NH4Cl ([4]; Af-293): 6.2 µg/mL (≈ 4.93 µM)
- MIC CaCl2 ([5]; ATCC 60193): 6.2 µg/mL (≈ 4.93 µM)
- MIC Control ([5]; ATCC 60193): 3.1 µg/mL (≈ 2.47 µM)
- MIC KCl ([5]; ATCC 60193): 3.1 µg/mL (≈ 2.47 µM)
- MIC MgCl2 ([5]; ATCC 60193): 3.1 µg/mL (≈ 2.47 µM)
- MIC NH4Cl ([5]; ATCC 60193): 6.2 µg/mL (≈ 4.93 µM)
- MIC NaCl ([5]; ATCC 60193): 3.1 µg/mL (≈ 2.47 µM)
- reduction in biofilm mass ([6]; at 2× the MIC): 60–65%
- reduction in biofilm mass ([6]; at MIC, vs untreated control): 40–45%
- reduction in biofilm mass ([7]; at 2× the MIC): 60–65%
- reduction in biofilm mass ([7]; at MIC): 40–45%
- reduction in biofilm mass ([8]; at 2× the MIC): 49–56%
- reduction in biofilm mass ([8]; at MIC): 31–36%
- decrease in biofilm mass ([9]; at 2× the MIC): 60–62%
- decrease in biofilm mass ([9]; at MIC): 31–39%
- time to virtually eliminate all bacterial cells ([10]; at 4× the MIC): 1 to 2 h
- time to virtually eliminate all bacterial cells ([10]; at MIC): 3 to 4 h
- time to completely halt growth of nearly all cells ([11]; at 4× the MIC): 2 h
- time to completely halt growth of nearly all cells ([11]; at MIC): 4 h
- eradication of fungal cells ([12]; at 4× the MIC): near-complete eradication
- eradication of fungal cells ([12]; at MIC): Complete eradication was not achieved
- eradication of fungal cells ([13]; at 4× the MIC): near-complete eradication
- eradication of fungal cells ([13]; at MIC): Complete eradication was not achieved
- calcein dye leakage ([14]; 40 min): approximately 20%
- calcein dye leakage ([14]; 60 min): ~60%
- incubation time to 100% dye leakage ([14]; 50 μg/mL): 60 min
- calcein dye leakage [15]: 14.11%
- change in MIC after repeated exposure (resistance development) [16]: no signs of resistance development; also recorded: negligible changes in the MIC values
- MIC Enterococcus faecalis (ATCC 29212) [17]: 12.5 µg/mL (≈ 9.94 µM)
- MIC Enterococcus faecalis (ATCC 51575) [18]: 12.5 µg/mL (≈ 9.94 µM)
- MIC Staphylococcus pneumoniae (ATCC 700677) [19]: 12.5 µg/mL (≈ 9.94 µM)
- MIC Clostridium difficile (ATCC 700057) [20]: 12.5 µg/mL (≈ 9.94 µM)
- MIC Clostridium difficile (NAP1/027) [21]: 6.2 µg/mL (≈ 4.93 µM)
- MIC Escherichia coli (ATCC BAA-2452) [22]: 12.5 µg/mL (≈ 9.94 µM)
- MIC Acinetobacter baumannii (ATCC BAA1605) [23]: 12.5 µg/mL (≈ 9.94 µM)
- MIC Pseudomonas aeruginosa (ATCC BAA-1744) [24]: 12.5 µg/mL (≈ 9.94 µM)
- cell viability [25]: > 60%
- MIC [26]: 12.5 to 25 µg/mL
- MIC [27]: 3.1 to 12.5 µg/mL
- viability at 24 h, 100 μg/mL [28]: > 70%
- viability at 24 h, 50 μg/mL [29]: 81 to 89%
- viability at 24 h, 100 μg/mL [29]: > 70%
- viability at 24 h, 250 μg/mL [29]: > 50%
- viability at 24 h, 100 μg/mL [30]: > 70%
- viability at 24 h, 100 μg/mL [31]: > 70%
- remaining at 0.5 h, 75 μM ([32]; human plasma): ~82.4%
- remaining at 12 h, 75 μM ([32]; human plasma): ~52.3%
- remaining at 24 h, 75 μM ([32]; human plasma): ~44.9%
- half-life at 75 μM ([32]; plasma): 13 h

Compound: OC(Cn1cncn1)(Cn1cncn1)c1ccc(F)cc1F [Fluconazole]
- MIC ([5]; ATCC60193, read-out: MIC CaCl2): 1.5 µg/mL (≈ 4.9 µM)
- MIC ([5]; ATCC60193, read-out: MIC Control): 1.5 µg/mL (≈ 4.9 µM)
- MIC ([5]; ATCC60193, read-out: MIC FBS (25%)): 1.5 µg/mL (≈ 4.9 µM)
- MIC ([5]; ATCC60193, read-out: MIC KCl): 1.5 µg/mL (≈ 4.9 µM)
- MIC ([5]; ATCC60193, read-out: MIC MgCl2): 1.5 µg/mL (≈ 4.9 µM)
- MIC ([5]; ATCC60193, read-out: MIC NH4Cl): 1.5 µg/mL (≈ 4.9 µM)
- MIC ([5]; ATCC60193, read-out: MIC NaCl): 1.5 µg/mL (≈ 4.9 µM)
- fungicidal effect in kill kinetics ([13]; MIC and 4×MIC, compared to 3b and 4b): mild fungicidal effect
- MIC [33]: 0.7 µg/mL (≈ 2.29 µM)
- MIC [34]: 1.5 µg/mL (≈ 4.9 µM)
- MIC [35]: 0.7 µg/mL (≈ 2.29 µM)
